Assay outcomes from PubChem BioAssay.
HKDC1 inhibitor: blocks human hexokinase HKDC1 activity; Q2TB90; recombinant HKDC1, G6PDH/diaphorase resazurin coupled fluorescence; inhibition, % at 20 µM; 0.16% of 340,000 active; AID 493160;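 active = inhibition above about 35% when tested at 20 µM, limit read from the data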;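 note: plate controls were DMSO wells with enzyme for no effect and DMSO wells lacking enzyme for full effect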
Target sequence (Q2TB90 whole entry, looked up): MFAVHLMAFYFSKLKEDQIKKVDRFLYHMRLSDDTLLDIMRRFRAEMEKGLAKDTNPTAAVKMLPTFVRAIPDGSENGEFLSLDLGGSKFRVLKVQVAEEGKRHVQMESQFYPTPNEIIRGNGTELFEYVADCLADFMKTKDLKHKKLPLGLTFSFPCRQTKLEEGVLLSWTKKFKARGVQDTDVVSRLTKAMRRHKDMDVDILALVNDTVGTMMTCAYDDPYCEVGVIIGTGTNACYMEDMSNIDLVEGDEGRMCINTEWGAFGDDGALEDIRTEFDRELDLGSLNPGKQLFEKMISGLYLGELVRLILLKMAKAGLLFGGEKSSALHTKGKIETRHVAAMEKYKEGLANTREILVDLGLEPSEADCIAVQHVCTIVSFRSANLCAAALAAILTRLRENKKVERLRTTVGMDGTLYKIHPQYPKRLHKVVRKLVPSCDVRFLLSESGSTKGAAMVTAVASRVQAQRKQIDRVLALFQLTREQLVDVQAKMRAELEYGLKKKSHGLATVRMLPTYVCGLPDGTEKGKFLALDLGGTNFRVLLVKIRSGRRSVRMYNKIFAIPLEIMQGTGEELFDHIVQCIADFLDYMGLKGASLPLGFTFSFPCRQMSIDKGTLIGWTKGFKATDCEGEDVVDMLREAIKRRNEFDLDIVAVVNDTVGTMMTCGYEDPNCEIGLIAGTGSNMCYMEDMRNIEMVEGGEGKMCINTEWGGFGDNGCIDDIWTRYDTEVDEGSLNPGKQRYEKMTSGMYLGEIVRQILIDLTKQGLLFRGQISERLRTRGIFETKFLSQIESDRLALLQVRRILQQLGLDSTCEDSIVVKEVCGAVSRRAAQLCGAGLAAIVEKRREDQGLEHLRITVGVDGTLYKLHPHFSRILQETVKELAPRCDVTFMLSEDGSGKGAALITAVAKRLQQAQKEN
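Assay system – recombinant HKDC1 (HK5) hexokinase enzyme, produced in-house · Input – HKDC1 at 5 µg/mL · Reagent – glucose plus 1 mM ATP as hexokinase substrates · Timing – 90 min reaction incubation at room temperature, dark · Measured by – G6PDH/diaphorase-coupled fluorescence, 1 mM NADP, 100 µM resazurin, 525/613 nm · Benchmarks – DMSO-enzyme wells negative, buffer-substituted wells positive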
Diaphorase inh: diaphorase inhibition or chemical oxidation counter-screen | diaphorase resazurin-to-resorufin fluorescence, NADH, 16 min; bacterial (C. kluyveri) enzyme, not human | 0.69% of 190,000 active | AID 1217 | inhibition, % at 20 µM;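 active = primary screen inhibition at 20 µM above a set limit, cut at about 50% in these data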;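 note: plate controls were DMSO with full reaction for no effect and wells lacking NADH for full effect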
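System: Bacterial diaphorase enzyme (C. kluyveri) | Incubation: 16-min room-temperature incubation before reading | Benchmarks: No-NADH positive control and DMSO neutral control | Measured by: Resorufin fluorescence 544/590 nm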
G6PDH CS: inhibits Leuconostoc G6PDH, flagging false hits in G6PDH-based assays. Purified L. mesenteroides G6PDH, diaphorase/resazurin coupled fluorescence, 45 min. inhibition, % at 5 µM. 0.12% of 200,000 active; in the data active = inhibition above about 50%
Tb hexokinase: blocks Trypanosoma brucei hexokinase 1 activity; recombinant TbHK1, G6PDH-coupled NADH A340; 0.11% of 220,000 active; inhibition, % at 10 µM;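 active = inhibition of 50% or more in the single-dose primary screen; inactive = inhibition below 50%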
PfG6PD inh: PfG6PD (Plasmodium falciparum) enzyme inhibition; PfGluPho enzyme, NADPH resazurin-diaphorase fluorescence; inhibition, % at 20 µM; 0.78% of 350,000 active;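 active = inhibition reaching at least a set limit at 20 µM in the primary screen, cut at about 59% in these data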;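 note: 0% = DMSO wells with substrate and 100% = DMSO wells lacking glucose-6-phosphate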
PfGluPho conf: PfG6PD inhibition, single-dose confirmed; shares compounds with PfG6PD inh; recombinant PfGluPho, NADPH-diaphorase-resazurin fluorescence; inhibition, % at 20 µM; 34% of 2,400 active; AID 504753;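 active = inhibition of at least 50% at 20 µM in any single replicate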;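 note: 0% = DMSO with substrate and 100% = DMSO lacking glucose-6-phosphate substrate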
Diaphorase 10uM: counter-screen for P. falciparum G6PD inhibitors: diaphorase inhibitors, oxidizers. shares compounds with PfG6PD inh. diaphorase-coupled resazurin reduction, fluorescence, NADPH 10 uM. inhibition, % at 20 µM. 39% of 820 active. AID 504862;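 active = average inhibition reaching 50% or more with the compound at 20 µM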;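 note: resorufin red fluorescence formed as diaphorase reduces resazurin using NADPH; 0% = DMSO with enzyme and 100% = DMSO without enzyme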
Diaphorase 30uM: inhibits diaphorase or oxidizes, flagging false PfG6PD hits; inhibition, % at 20 µM; 29% of 820 active; Diaphorase/resazurin coupled assay, resorufin fluorescence, 30 uM NADPH; shares compounds with PfG6PD inh;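 active = inhibition averaging 50% or more, tested at 20 µM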;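 note: 0% = DMSO with enzyme and 100% = DMSO wells lacking diaphorase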
* marks the source's active call; other numbers are inactive results; x = no result given. This is a sample that favours compounds with a hit; in the whole collection about 1.3% have one here.

SMILES	HKDC1 inhibitor	Diaphorase inh	G6PDH CS	Tb hexokinase	PfG6PD inh	PfGluPho conf	others
CCN(CC)c1ccc(NC(=O)COc2ccccc2C)cc1S(=O)(=O)Nc1ccccc1OC	8	15	-14	2	61*	23
COC1=CC(=O)C=C(OC)C1(O)CC(C)=O	17	x	x	x	68*	54*	Diaphorase 10uM=-7;Diaphorase 30uM=-14
CC1(C)Cc2c(sc3nc4n(c(=N)c23)CCC4)CO1	2	6	-7	-4	-10	x
O=C(CSc1ccccc1)N[C@@H](Cc1ccccc1)C(=O)O	4	20	9	-8	-9	x
CCc1nnc(NC(=O)c2cccc(OC)c2)s1	-3	9	4	0	62*	42
COc1ccc(C(=O)Nc2ccc3ccccc3c2)c(OC)c1	1	x	x	x	74*	12
CCCCN(CCCC)C(=O)c1sc2nc(N3CCOCC3)c3c(c2c1N)CCCC3	6	x	x	-14	71*	-6
CC(C)CCNC(=S)Nc1ccc(F)cc1	-5	x	x	1	-6	x
CCCCCSc1nncc(=O)[nH]1	-2	10	-3	9	-14	x
NC(=O)c1ccc(N2CCN(c3ccc(O)cc3)CC2)c([N+](=O)[O-])c1	0	42	15	-4	66*	22
CCOC(=O)c1sc(=S)n(C)c1NC(=O)c1ccc(F)cc1	-12	0	19	-30	72*	41
C=CCNC(=S)NNC(=O)c1cccnc1	-6	x	x	-18	11	x
O=C(COC(=O)c1cc2ccccc2cc1O)NC(=O)NCc1ccco1	6	10	7	-3	1	x
Cc1n[nH]c(=O)c2c(NC(=O)CSc3nnc(-c4ccco4)n3C)oc(C)c12	-6	x	x	x	5	x
COc1cc(N2C(=O)C=CC2=O)ccc1N1C(=O)C=CC1=O	2	x	x	x	121*	105*	Diaphorase 10uM=-1;Diaphorase 30uM=-18
Nc1ncnc2c1ncn2[C@@H]1O[C@H](CNC(=O)[C@@H](N)C2CCCCC2)[C@@H](O)[C@H]1O	-4	x	x	x	-1	x
Cc1ccc(C(=O)NCC(=O)NCC(=O)OCC(=O)c2ccc([N+](=O)[O-])cc2)cc1	-5	24	-6	32	63*	62*	Diaphorase 10uM=-9;Diaphorase 30uM=0
COc1ccc(N(CC(=O)O)S(=O)(=O)c2c(C)n[nH]c2C)cc1	-12	-1	5	4	-9	x
CC(C)(C)c1ccc(C(=O)N2CCN(c3nc4ccccc4o3)CC2)cc1	-6	15	3	-4	4	x
O=C(Nc1ccc(Nc2ccccc2)cc1)c1cc([N+](=O)[O-])ccc1Cl	-1	x	x	x	20	x
Cc1onc(-c2ccccc2)c1C(=O)NC(=S)NNC(=O)c1ccc(O)cc1O	-40	26	-6	-23	-42	x
CCC(=O)OCCNc1cc(Sc2nccn2C)c2nonc2c1[N+](=O)[O-]	10	31	-6	-20	29	x
Cc1ccc(C(C(=O)NCc2ccco2)N(C(=O)CNC(=O)c2cccs2)c2c(C)cc(C)cc2C)cc1 (centres undefined)	3	2	14	5	-17	x
CC(=O)OCC1(C)CN(c2ccccc2)NC1=O (centres undefined)	11	30	19	-4	97*	90*	Diaphorase 10uM=-1;Diaphorase 30uM=-11
CCOC(=O)c1c(CSc2ccccc2)n(C)c2cc(Br)c(OC)c(O)c12	-2	x	x	x	7	x
SMILES	HKDC1 inhibitor	Diaphorase inh	G6PDH CS	Tb hexokinase	PfG6PD inh	PfGluPho conf	others
Cc1ccc(S(=O)(=O)CCC(=O)OC(C)c2nnc(-c3cccs3)o2)cc1 (centres undefined)	-2	x	x	x	6	x
O=S(=O)(NCc1csc(-c2cccnc2)n1)c1ccc(Cl)s1	-2	5	-16	-3	48	x
Nc1cc(-c2ccncc2)c[nH]c1=O	14	66*	38	-14	64*	30
CCOC(=O)c1c(C)[nH]c(C(=O)COC(=O)Cn2cc(C(F)(F)F)ccc2=O)c1C	0	x	x	x	3	x
Cn1cc(SCC(=O)N2CCCc3ccccc32)c2ccccc21	-2	15	-29	3	60*	23
CCN1CCN(c2nc3sc4c(c3c(=O)n2-c2ccc(OC)cc2)CCCCC4)CC1	-3	10	5	-13	-6	x
COCCN(CCOC)Cc1c(O)ccc2c1O/C(=C\c1ccc(C)o1)C2=O	5	x	x	x	63*	8
Cc1nc(SCC(=O)Nc2ccc3c(c2)OCCO3)nc(C)c1C	0	25	3	-1	5	x
C=CCOc1ccccc1CNc1ccc2[nH]c(=O)[nH]c2c1	-3	42	5	-6	56	x
O=C(Nc1cccc(Cl)c1)Nc1sccc1-c1nc2ccccc2s1	-2	x	x	-28	97*	-4
COc1cccc2nc3cc(C)c(C)cc3nc12	27	x	x	-7	96*	57*	Diaphorase 10uM=46;Diaphorase 30uM=43
COc1ccc(N2CSC3=C(C#N)C(c4ccc(OC)c(OC)c4)CC(=O)N3C2)c(OC)c1 (centres undefined)	14	58*	43	-17	80*	65*	Diaphorase 10uM=5;Diaphorase 30uM=11
C/C(Cn1cnc([N+](=O)[O-])n1)=N\NC(=O)c1ccc(Br)cc1	-8	12	10	9	-5	x
COc1ccc(OC2C(=O)N(c3ccc(C)c(C)c3)C2c2ccc(OC)c(OC)c2)cc1 (centres undefined)	1	22	-20	-2	97*	28
CCCCC(NC(=O)c1ccc(Cl)cc1)C(=O)O (centres undefined)	6	6	3	12	-13	x
COC(=O)CCC(=O)OC1(C)C(=O)C=C2C=C(C3CC3)N(CCc3c[nH]c4ccccc34)C=C2C1=O (centres undefined)	24	x	x	-38	65*	38
Cn1cc(C(CO)Cc2ccccc2)c2ccccc21 (centres undefined)	-4	x	x	x	88*	40
COc1ccc(CC2C(=O)NC(C)C(=O)N(C)C3Cc4ccc(cc4)Oc4cc(ccc4O)CC(C(=O)NC(C)C(=O)NC(C)C(=O)N2C)N(C)C3=O)cc1 (centres undefined)	-6	x	x	x	13	x
CC(C)C(NC(=O)c1ccc(F)cc1)C(=O)N1CCN(c2ccccn2)CC1 (centres undefined)	-5	x	x	x	-13	x
CCCCNc1c(-c2cccc(-c3ccc(OC)cc3)c2)nc2ccc(C)cn12	1	x	x	x	54	x
COc1ccc(NC(=O)C2C(=O)N(CCO)C3(C)CC2c2ccccc2O3)cc1 (centres undefined)	-3	11	3	2	69*	18
CN(C)C(=O)NC1c2ccccc2-c2ccccc21	-3	x	x	x	-5	x
O=C(CNc1ccccc1)Nc1ccc(F)cc1	-5	4	11	4	-2	x
O=C(Nc1ccccc1)C1Cc2ccccc2CN1C(=O)c1ccco1 (centres undefined)	-2	12	13	-8	11	x
COc1cccc(C2(c3cccc(OC)c3)CC2C(=O)Nc2ccccc2Cl)c1 (centres undefined)	-2	20	-17	-4	88*	37
COc1cnn(-c2ccc(C)cc2)c(=O)c1SCc1ccccc1	-1	22	0	-13	66*	3
